Several values for one entry are separate records, joined by “and”; a condition that tells them apart may be missing. Equal values may be shown once.
Key:
Type in all cases: toxicity, cell-based
U2OS [1] = assay: Multiplex assay against U2OS; details: human, 1 µM, compound concentration 1 uM
Procedure, shortened: (§1)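 Imaging took place on a CQ1 microscope at 37°C and 5% CO2 once compound had been added to live cells stained at seeding with Hoechst33342, BioTracker Green Microtubule Cytoskeleton Dye, MitoTracker Red and Annexin V Alexa Fluor 680. CellPathfinder machine-learning gating classed cells as Hoechst high-intensity objects or normal cells, classed normal cells as having healthy, pyknosed or fragmented nuclei, and classed pyknosed cells as mitotic or apoptotic. Tubulin, mitochondrial-mass and membrane-permeability phenotypes are per cents of the healthy-nucleus cells.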

U2OS [2] = assay: Incucyte cell viability with U2OS; details: human, 10 µM, compound concentration 10 uM; further: filed as whole numbers so only -1 and 0 and 1 occur
Fibroblast [3] = assay: Incucyte cell viability with human fibroblast; details: 10 µM, compound concentration 10 uM; further: filed as whole numbers so only -1 and 0 and 1 occur
HEK-293T = assay: Incucyte cell viability with HEK293T; details: human, 10 µM, compound concentration 10 uM; further: filed as whole numbers so only -1 and 0 and 1 occur
Fibroblast [4] = assay: Multiplex assay against human fibroblast; details: 1 µM, compound concentration 1 uM; procedure, shortened: as §1
[5] = 6 h, replicate number 1, timepoint 6 hours
[6] = 12 h, replicate number 1, timepoint 12 hours
[7] = 18 h, replicate number 1, timepoint 18 hours
[8] = 24 h, replicate number 1, timepoint 24 hours

With `CS(=O)(=O)N1CCN(Cc2cc3nc(-c4cccc5[nH]ncc45)nc(N4CCOCC4)c3s2)CC1` [PICTILISIB] the “Population Apoptotic (%)” value (U2OS [1]; 12 h, replicate 1) was 69% and 53%, the “Population Fragmented Nuclei (%)” value (U2OS [1]; 12 h, replicate 1) was 22% and 12% and the “Population Healthy Nuclei (%)” value (U2OS [1]; 12 h, replicate 1) was 35% and 77%. The “Population Hoechst High Intensity Objects (%)” value (U2OS [1]; 12 h, replicate 1) was 4%, the “Population Membrane Permeable-Phenotype (%)” value (U2OS [1]; 12 h, replicate 1) was 47% and 40% and the “Population Mitotic Cells (%)” value (U2OS [1]; 12 h, replicate 1) was 30% and 46%. For the same compound, the “Population Normal (%)” value (U2OS [1]; 12 h, replicate 1) was 95% and 96%, the “Population Tubulin-Different-Phenotype (%)” value (U2OS [1]; 12 h, replicate 1) was 100% and 49% and the “Total Cell Count” value (U2OS [1]; 12 h, replicate 1) was 150 and 194. The “Population Apoptotic (%)” value (U2OS [1]; 12 h, replicate 2) was 74% and 45%, the “Population Fragmented Nuclei (%)” value (U2OS [1]; 12 h, replicate 2) was 13% and the “Population Healthy Nuclei (%)” value (U2OS [1]; 12 h, replicate 2) was 26% and 78%. For the same compound, the “Population Hoechst High Intensity Objects (%)” value (U2OS [1]; 12 h, replicate 2) was 24% and 14%, the “Population Membrane Permeable-Phenotype (%)” value (U2OS [1]; 12 h, replicate 2) was 55% and 27% and the “Population Mitotic Cells (%)” value (U2OS [1]; 12 h, replicate 2) was 25% and 54%. For the same compound, the “Population Normal (%)” value (U2OS [1]; 12 h, replicate 2) was 75% and 86%, the “Total Cell Count” value (U2OS [1]; 12 h, replicate 2) was 91 and the “Population Apoptotic (%)” value (U2OS [1]; 24 h, replicate 1) was 91% and 73%. For the same compound, the “Population Fragmented Nuclei (%)” value (U2OS [1]; 24 h, replicate 1) was 16% and 11%, the “Population Membrane Permeable-Phenotype (%)” value (U2OS [1]; 24 h, replicate 1) was 84% and 29% and the “Population Normal (%)” value (U2OS [1]; 24 h, replicate 1) was 77% and 97%. The “Total Cell Count” value (U2OS [1]; 24 h, replicate 1) was 190 and 175, the “Population Apoptotic (%)” value (U2OS [1]; 24 h, replicate 2) was 94% and 86% and the “Population Fragmented Nuclei (%)” value (U2OS [1]; 24 h, replicate 2) was 21% and 13%. For the same compound, the “Population Healthy Nuclei (%)” value (U2OS [1]; 24 h, replicate 2) was 28% and 75%, the “Population Hoechst High Intensity Objects (%)” value (U2OS [1]; 24 h, replicate 2) was 23% and 10% and the “Population Mitotic Cells (%)” value (U2OS [1]; 24 h, replicate 2) was 5% and 13%. The “Population Normal (%)” value (U2OS [1]; 24 h, replicate 2) was 76% and 89%, the “Total Cell Count” value (U2OS [1]; 24 h, replicate 2) was 159 and 98 and the “Growth Rate” value (U2OS [2]; 0 h, replicate number 1, timepoint 0 hours) was 0. For the same compound, the “Growth Rate” value (U2OS [2]; [5]) was 0, the “Growth Rate” value (U2OS [2]; [6]) was 0 and the “Growth Rate” value (U2OS [2]; [7]) was 0. For the same compound, the “Growth Rate” value (U2OS [2]; [8]) was 0, the “Growth Rate” value (Fibroblast [3]; 0 h, replicate number 2, timepoint 0 hours) was 1 and the “Growth Rate” value (Fibroblast [3]; [5]) was 0. The “Growth Rate” value (Fibroblast [3]; [6]) was 0, the “Growth Rate” value (Fibroblast [3]; [7]) was 0 and the “Growth Rate” value (Fibroblast [3]; [8]) was 0. For the same compound, the “Growth Rate” value (HEK-293T; [5]) was 0, the “Growth Rate” value (HEK-293T; [6]) was 0 and the “Growth Rate” value (HEK-293T; [7]) was 0. The “Growth Rate” value (HEK-293T; [8]) was 0, the “Population Apoptotic (%)” value (Fibroblast [4]; 12 h, replicate 1) was 64% and 41% and the “Population Fragmented Nuclei (%)” value (Fibroblast [4]; 12 h, replicate 1) was 35% and 14%. The “Population Healthy Nuclei (%)” value (Fibroblast [4]; 12 h, replicate 1) was 45% and 47%, the “Population Membrane Permeable-Phenotype (%)” value (Fibroblast [4]; 12 h, replicate 1) was 5% and 11% and the “Population Mitochondria Different-Phenotype (%)” value (Fibroblast [4]; 12 h, replicate 1) was 11% and 25%. For the same compound, the “Population Mitotic Cells (%)” value (Fibroblast [4]; 12 h, replicate 1) was 35% and 58%, the “Population Normal (%)” value (Fibroblast [4]; 12 h, replicate 1) was 83% and 50% and the “Population Pyknosed Nuclei (%)” value (Fibroblast [4]; 12 h, replicate 1) was 18% and 37%. For the same compound, the “Total Cell Count” value (Fibroblast [4]; 12 h, replicate 1) was 234 and 214, the “Population Apoptotic (%)” value (Fibroblast [4]; 12 h, replicate 2) was 80% and 35% and the “Population Fragmented Nuclei (%)” value (Fibroblast [4]; 12 h, replicate 2) was 72% and 48%. For the same compound, the “Population Healthy Nuclei (%)” value (Fibroblast [4]; 12 h, replicate 2) was 18% and 22%, the “Population Hoechst High Intensity Objects (%)” value (Fibroblast [4]; 12 h, replicate 2) was 38% and 35% and the “Population Membrane Permeable-Phenotype (%)” value (Fibroblast [4]; 12 h, replicate 2) was 18% and 9%. The “Population Normal (%)” value (Fibroblast [4]; 12 h, replicate 2) was 61% and 64%, the “Total Cell Count” value (Fibroblast [4]; 12 h, replicate 2) was 94 and 76 and the “Population Apoptotic (%)” value (Fibroblast [4]; 24 h, replicate 1) was 65% and 68%. The “Population Fragmented Nuclei (%)” value (Fibroblast [4]; 24 h, replicate 1) was 38% and 24%, the “Population Healthy Nuclei (%)” value (Fibroblast [4]; 24 h, replicate 1) was 49% and 38% and the “Population Hoechst High Intensity Objects (%)” value (Fibroblast [4]; 24 h, replicate 1) was 21% and 44%. The “Population Membrane Permeable-Phenotype (%)” value (Fibroblast [4]; 24 h, replicate 1) was 4% and 2%, the “Population Mitotic Cells (%)” value (Fibroblast [4]; 24 h, replicate 1) was 34% and 31% and the “Population Normal (%)” value (Fibroblast [4]; 24 h, replicate 1) was 78% and 55%. The “Total Cell Count” value (Fibroblast [4]; 24 h, replicate 1) was 258 and 181, the “Population Apoptotic (%)” value (Fibroblast [4]; 24 h, replicate 2) was 80% and 73% and the “Population Fragmented Nuclei (%)” value (Fibroblast [4]; 24 h, replicate 2) was 63% and 56%. The “Population Healthy Nuclei (%)” value (Fibroblast [4]; 24 h, replicate 2) was 25% and 9%, the “Population Hoechst High Intensity Objects (%)” value (Fibroblast [4]; 24 h, replicate 2) was 36% and 43% and the “Population Mitotic Cells (%)” value (Fibroblast [4]; 24 h, replicate 2) was 20% and 26%. The “Population Normal (%)” value (Fibroblast [4]; 24 h, replicate 2) was 63% and 56%, the “Population Tubulin-Different-Phenotype (%)” value (Fibroblast [4]; 24 h, replicate 2) was 27% and 50% and the “Total Cell Count” value (Fibroblast [4]; 24 h, replicate 2) was 69 and 78.
